Experimental findings from ChEMBL document CHEMBL4706600, “Synthesis, molecular modeling, in vivo study and anticancer activity against prostate cancer of (+) (S)-naproxen derivatives” (Eur J Med Chem, 2020) are described below.

The test system of data set [1] is DU-145. In words: Cytotoxicity against human DU-145 cells assessed as reduction in cell viability by […]. It counts as functional, cell-based. The essentials:
(§1)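 Growth of PC-3, DU-145 and LNCaP prostate cancer lines read by MTS tetrazolium proliferation assay. Cisplatin served as the positive reference standard.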

Data set [2] relates to PC-3. In words: Cytotoxicity against human PC-3 cells assessed as reduction in cell viability by […]. It counts as functional, cell-based. In a few lines: as §1
The test system of data set [3] is LNCaP. In words: Cytotoxicity against human LNCaP cells assessed as reduction in cell viability by […]. It is filed as functional, cell-based. The essentials:
as §1

For data set [4], the target named is Methionine aminopeptidase 2 (Homo sapiens) (UniProt P50579). In words: Inhibition of MetAP2 in human LNCaP cells assessed as reduction in AKT phosphorylation at 5 to 20 uM incubated upto 120 mins by Western blot analysis. It is filed as cell-based. Particulars: dose 5-20 µM, time min <=120. In a few lines: (§2)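 LNCaP cells (1×10^6 per well, n = 3) plated in phenol-red-free RPMI-1640 with 1% FBS for 24 h, then exposed at 5 and 20 µM for 0, 15, 60 and 120 min. Lysates were assayed for total protein, and phosphorylated AKT, ERK, p38 and JNK were detected by Western blot.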
Target sequence in this assay (P50579 2-478 limits assumed): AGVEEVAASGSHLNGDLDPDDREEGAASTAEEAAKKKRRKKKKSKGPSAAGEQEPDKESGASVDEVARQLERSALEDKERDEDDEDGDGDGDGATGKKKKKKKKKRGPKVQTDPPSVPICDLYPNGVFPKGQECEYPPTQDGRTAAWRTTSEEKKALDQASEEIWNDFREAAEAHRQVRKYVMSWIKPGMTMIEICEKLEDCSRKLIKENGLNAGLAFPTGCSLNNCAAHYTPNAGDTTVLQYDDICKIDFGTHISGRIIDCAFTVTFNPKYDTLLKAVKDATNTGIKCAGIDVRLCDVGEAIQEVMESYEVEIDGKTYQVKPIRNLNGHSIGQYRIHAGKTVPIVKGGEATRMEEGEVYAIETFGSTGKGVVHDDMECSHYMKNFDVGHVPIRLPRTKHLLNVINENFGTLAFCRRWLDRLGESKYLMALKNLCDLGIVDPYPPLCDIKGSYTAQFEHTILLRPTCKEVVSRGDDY

Data set [5] has the same target. In words: Inhibition of MetAP2 in human LNCaP cells assessed as reduction in P28/MAPK phosphorylation at 5 to 20 uM incubated upto 120 mins by Western blot analysis. It counts as cell-based. Particulars: dose 5-20 µM. In a few lines: as §2
Target sequence in this assay (P50579 2-478 limits assumed): as above
The target is the same in data set [6]. Kind of data set: Inhibition of MetAP2 in human LNCaP cells assessed as reduction in ERK/MAPK phosphorylation at 5 to 20 uM incubated upto 120 mins by Western blot analysis. It is filed as cell-based. Conditions: dose 5-20 µM, time min <=120. The essentials: as §2
Target sequence in this assay (P50579 2-478 limits assumed): as above
For data set [7] the target is unchanged. In words: Inhibition of MetAP2 in human LNCaP cells assessed as reduction in JNK/MAPK phosphorylation at 5 to 20 uM incubated upto 120 mins by Western blot analysis. It counts as cell-based. Conditions: dose 5-20 µM, time min <=120. The essentials: as §2
Target sequence in this assay (P50579 2-478 limits assumed): as above
Data set [8] relates to LNCaP. Kind of data set: Induction of apoptosis in human LNCAP cells assessed as up regulation of Caspase 3 expression upto 20 uM measured after 6 hrs by Rt-PCR. Conditions: dose microM <=20, time 6.0 hrs, TDE = time-dependent effect. It is filed as functional, cell-based.
For data set [9], the system named is LNCaP. In words: Induction of apoptosis in human LNCAP cells assessed as up regulation of Bax expression upto 20 uM measured after 6 hrs by Rt-PCR. It counts as functional, cell-based. Conditions: dose microM <=20, time 6.0 hrs, TDE = time-dependent effect.
The nature of data set [10]: Toxicity in mouse assessed as effect on sodium level measured after 3 days by blood analyser(reference value: 148.33+/-1.89 mmol/l). Particulars: 72 h, time 3 day. It is filed as tissue-based.
A short description of data set [11]: Toxicity in mouse assessed as effect on alkaline phosphatase level measured after 3 days by blood analyser(reference value: 144.50+/- 83.5 u/l). It is filed as tissue-based. Particulars: 72 h, time 3 day.
A short description of data set [12]: Toxicity in mouse assessed as effect on albumin level measured after 15 days by blood analyser(reference value: 2.6+/- 0.36 g/dl). Conditions: 360 h.
A short description of data set [13]: Toxicity in mouse assessed as effect on alanine transaminase level measured after 3 days by blood analyser(reference value: 679.50+/- 71.5 u/l). It is filed as tissue-based. Particulars: 72 h, time 3 day.
Data set [14] is described as follows: Toxicity in mouse assessed as effect on keratin level measured after 3 days by blood analyser(reference value: 0.2+/- 0.07 mg/dl). Conditions: 72 h, time 3 day. It counts as tissue-based.
Data set [15] can be described thus: Toxicity in mouse assessed as effect on total bilirubin level measured after 3 days by blood analyser(reference value: 0.27+/- 0.05 mg/dl). It counts as tissue-based. Conditions: 72 h, time 3 day.
The nature of data set [16]: Toxicity in mouse assessed as effect on phosphate level measured after 3 days by blood analyser(reference value: 10.07+/- 1.06 mg/dl). It counts as tissue-based. Conditions: 72 h, time 3 day.
A short description of data set [17]: Toxicity in mouse assessed as effect on blood urea nitrogen level measured after 3 days by blood analyser(reference value: 27+/- 2.6 mg/dl). Particulars: in vivo, 72 h, time 3 day.
A short description of data set [18]: Toxicity in mouse assessed as effect on potassium level measured after 3 days by blood analyser(reference value: 10.7+/-2.2 mmol/l). It counts as tissue-based. Particulars: 72 h, time 3 day.
Data set [19] concerns LNCaP. In words: Induction of apoptosis in human LNCAP cells assessed as down regulation of Bcl-2 expression upto 20 uM measured after 6 hrs by Rt-PCR. It is filed as functional, cell-based. Particulars: dose microM <=20, time 6.0 hrs.
Data set [20] has as its system LNCaP. In words: Antitumor activity against human LNCaP cells xenografted in mouse assessed as decrease in ROI of cancer tissue at 0.27 mg measured after 15 days by IVIS image analysis. It counts as functional. Particulars: time 15 day. In a few lines: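 LNCaP cells (5×10^6–6×10^6 cells/100 µL) injected subcutaneously into male nude mice; treatment given over 15 days, with controls receiving saline intraperitoneally every 4 days. Cancerous tissue visualized by in vivo imaging (IVIS).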

Data set [21] is described as follows: Toxicity in mouse assessed as effect on glucose level measured after 3 days by blood analyser(reference value: 192+/- 33 mg/dl). It is filed as tissue-based. Conditions: 72 h, time 3 day.
Data set [22] concerns LNCaP. Kind of data set: Induction of apoptosis in human LNCAP cells assessed as up regulation of Caspase 9 expression upto 20 uM measured after 6 hrs by Rt-PCR. It counts as functional, cell-based. Conditions: dose microM <=20, time 6.0 hrs, TDE = time-dependent effect.
Data set [23] is described as follows: Toxicity in mouse assessed as effect on globulin level measured after 3 days by blood analyser(reference value: 3.17+/-0.31 g/dl). It counts as tissue-based. Particulars: 72 h, time 3 day.
Data set [24] concerns the target Methionine aminopeptidase 2 (Homo sapiens) (UniProt P50579). In words: Inhibition of MetAP2 (unknown origin) incubated measured at 12.5 to 200 uM for 30 mins by spectrophotometric analysis. Conditions: dose 12.5-200 µM.
Target sequence in this assay (P50579 whole entry, looked up): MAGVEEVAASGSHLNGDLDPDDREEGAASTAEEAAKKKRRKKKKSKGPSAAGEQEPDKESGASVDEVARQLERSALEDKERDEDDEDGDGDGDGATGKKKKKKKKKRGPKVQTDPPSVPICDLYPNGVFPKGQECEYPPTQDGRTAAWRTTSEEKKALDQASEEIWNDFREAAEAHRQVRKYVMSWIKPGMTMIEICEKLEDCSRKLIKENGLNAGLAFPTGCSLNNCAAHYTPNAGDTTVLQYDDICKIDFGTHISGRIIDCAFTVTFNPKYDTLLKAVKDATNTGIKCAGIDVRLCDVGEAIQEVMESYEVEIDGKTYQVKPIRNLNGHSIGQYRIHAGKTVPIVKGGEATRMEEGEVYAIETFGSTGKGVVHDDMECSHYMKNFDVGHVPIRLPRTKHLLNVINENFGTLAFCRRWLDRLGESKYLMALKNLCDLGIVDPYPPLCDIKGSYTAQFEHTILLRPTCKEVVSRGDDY
Data set [25] in a line: Toxicity in mouse assessed as effect on total protein level measured after 3 days by blood analyser(reference value: 5.7+/-0.4 g/dl). Particulars: 72 h, time 3 day. It is filed as tissue-based.

Active and inactive are the calls of the source. The calls are words filed in the database; no cut-off is given here. Bounds are passed on as bounds.

On to `COc1ccc2cc([C@H](C)c3nnc(SCc4c(Cl)cccc4Cl)n3-c3ccc(F)cc3)ccc2c1`, for which the IC50 was 12.2 µM in data set [1], 216 µM in [2] and 12.2 µM in data set [3].
As for `COc1ccc(CSc2nnc([C@@H](C)c3ccc4cc(OC)ccc4c3)n2-c2ccc(F)cc2)cc1`, the inhibition entry was “inactive” in data set [4]; “inactive” in data set [5] (time min <=120, in the assay text read “P38/MAPK” for “P28/MAPK”); “inactive” in data set [6]; “inactive” in [7]. Also, the half-maximal inhibitory concentration (IC50) in [1] is over 400 µM; in data set [2], over 400 µM; in data set [3], 22.8 µM.
As to `COc1ccc2cc([C@H](C)c3nnc(SCc4c(C)cc(C)cc4C)n3-c3cccc(Cl)c3)ccc2c1`, the IC50 in data set [1] was 93.3 µM; in [2] it was 16.3 µM; in [3] it was over 400 µM.
The corresponding values for `COc1ccc2cc([C@H](C)C(=O)NNC(=S)Nc3ccc(C(F)(F)F)cc3)ccc2c1` are 62.2 µM, 64.3 µM and 92.8 µM.
On the same counts, the results for `COc1ccc2cc([C@H](C)c3nnc(SCc4ccc(Cl)cc4)n3-c3ccc(F)cc3)ccc2c1` are 57.4 µM, over 400 µM and over 400 µM.
Turning to `COc1cccc(CSc2nnc([C@@H](C)c3ccc4cc(OC)ccc4c3)n2-c2ccc(F)cc2)c1`, the results for the IC50 in [1], in [2] and in data set [3] were 19.2 µM, 211 µM and 14.5 µM, respectively.
As to `COc1ccc2cc([C@H](C)c3nnc(SCc4c(Cl)cccc4Cl)n3-c3ccc(Cl)cc3)ccc2c1`, the IC50 in data set [1] was 36.1 µM; in data set [2], 34.7 µM; in data set [3] it was over 400 µM.
On the same counts, the results for `COc1ccc2cc([C@H](C)c3nnc(SCc4ccc(C)cc4)n3-c3ccc(Cl)cc3)ccc2c1` are 18.8 µM, 8.4 µM and 52.2 µM.
Regarding `COc1ccc2cc([C@H](C)c3nnc(SCc4ccc(C)cc4)n3-c3ccc(F)cc3)ccc2c1`, the IC50 in [1] is 44.3 µM; in data set [2], 229 µM; in data set [3], over 400 µM.
Take `COc1ccc2cc([C@H](C)c3nnc(SCc4c(C)cc(C)cc4C)n3-c3ccc(F)cc3)ccc2c1`: the Activity entry in [8] was “Tde”; in [9], “Tde”; in data set [10], 137.5 mmol/L; in data set [11] it was 58 U/L; in data set [12], 1.25 g/dL; in [13], 64.5 U/L. Besides, the Activity in data set [14] was found to be 0.25 mg/dL; in [15] it was 0.3 mg/dL; in data set [16] it was 7.15 mg/dL; in [17] it was 21.5 mg/dL; in data set [18], 5.6 mmol/L; in data set [21] it was 154 mg/dL. The Activity result in data set [22] was “Tde”; in [23], 3.6 g/dL; in [25], 5.3 g/dL. Besides, the inhibition entry in data set [4], in data set [5] (time min <=120), in data set [6], in [7] and in data set [24] was “Active” in each case. Besides, the half-inhibitory concentration (IC50) in data set [1] was 10.2 µM; in data set [2], 43.3 µM; in data set [3], 2.21 µM. Besides, in [19], the outcome was Active. Also, in data set [20], the “inhibition (INH)” value was 55%.
For `COc1ccc2cc([C@H](C)c3nnc(SCc4c(Cl)cccc4Cl)n3-c3cccc(Cl)c3)ccc2c1`, the results for the IC50 in data set [1], in data set [2] and in data set [3] were over 400 µM, 165 µM and 73.7 µM, respectively.
On the same counts, the results for `COc1ccc2cc([C@H](C)c3nnc(SCc4ccccc4)n3-c3ccc(Cl)cc3)ccc2c1` are 35.8 µM, 14.2 µM and 50.4 µM.
With `COc1ccc(CSc2nnc([C@@H](C)c3ccc4cc(OC)ccc4c3)n2-c2ccc(Cl)cc2)cc1`, the figures for the IC50 in data set [1], in data set [2] and in data set [3] were 72.6 µM, over 400 µM and over 400 µM, respectively.
On to `COc1cccc(CSc2nnc([C@@H](C)c3ccc4cc(OC)ccc4c3)n2-c2ccc(Cl)cc2)c1`, for which the IC50 is over 400 µM in data set [1], 138 µM in [2] and 162 µM in [3].
With `COc1ccc2cc([C@H](C)c3nnc(SCc4ccc(F)cc4)n3-c3ccc(Cl)cc3)ccc2c1`, the results for the IC50 in data set [1], in data set [2] and in data set [3] were 33.6 µM, 10.8 µM and 33.9 µM, respectively.
Turning to `COc1ccc2cc([C@H](C)c3nnc(SCc4ccc(Cl)cc4)n3-c3ccc(Cl)cc3)ccc2c1`, the IC50 in data set [1] was 109 µM; in [2], 5.8 µM; in data set [3], 110 µM.
As to `COc1ccc2cc([C@H](C)c3nnc(SCc4ccc(F)cc4)n3-c3ccc(F)cc3)ccc2c1`, the figures for the IC50 in data set [1], in [2] and in data set [3] were 60.2 µM, over 400 µM and 104 µM, respectively.
